ChEMBL document CHEMBL3112407 (Bioorg Med Chem Lett, 2014)
pIC50: −log10 of the molar value.

Key:
[1] = biological target: T1, Epidermal growth factor receptor (Homo sapiens, UniProt P00533); format: cell-based, KB
[2] = biological target: Receptor tyrosine-protein kinase erbB-2 (Homo sapiens, UniProt P04626); assay: Inhibition of HER2 (unknown origin) after 10 mins
[3] = tested on: A-431; assay: cells; format: functional, cell-based; details: Homo sapiens, A-431, 72 h
[4] = cells; format: functional, cell-based; details: Homo sapiens, Calu-3, 72 h
[5] = tested on: NCI-H1975; assay: cells; format: functional, cell-based; details: Homo sapiens, NCI-H1975, 72 h
[6] = tested on: NCI-N87; assay: cells; format: functional, cell-based; details: Homo sapiens, NCI-N87, 72 h
[7] = tested on: BT-474; assay: cells; format: functional, cell-based; details: Homo sapiens, BT-474, 72 h
[8] = biological target: T1, Epidermal growth factor receptor
[9] = tested on: NCI-H1975; assay: Ratio of gefitinib IC50 to compound IC50 for human NCI-H1975 cells; format: functional
Procedure, shortened: (§1)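 MTT growth assay: cells in ATCC-recommended medium with 10% FBS, seeded at 5.0 × 10³ cells/well, adhered overnight at 37 °C, 5% CO₂. Compound added, then 72 h incubation. MTT added for 4 h. Absorbance read at 550 nm, corrected at 690 nm. IC₅₀ from nonlinear regression of concentration–response data. Ratio is the reference-drug IC₅₀ over the compound IC₅₀ from this assay.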

[10] = tested on: BT-474; assay: Ratio of gefitinib IC50 to compound IC50 for human BT474 cells; format: functional
Procedure, shortened: as §1

[11] = tested on: A-431; assay: Ratio of erlotinib IC50 to compound IC50 for human A431 cells; format: functional
Procedure, shortened: as §1

[12] = tested on: Calu-3; assay: Ratio of gefitinib IC50 to compound IC50 for human Calu3 cells; format: functional
Procedure, shortened: as §1

[13] = tested on: NCI-N87; assay: Ratio of erlotinib IC50 to compound IC50 for human NCI-N87 cells; format: functional
Procedure, shortened: as §1

[14] = tested on: NCI-H1975; assay: Ratio of erlotinib IC50 to compound IC50 for human NCI-H1975 cells; format: functional
Procedure, shortened: as §1

[15] = tested on: BT-474; assay: Ratio of erlotinib IC50 to compound IC50 for human BT474 cells; format: functional
Procedure, shortened: as §1

[16] = tested on: A-431; assay: Ratio of gefitinib IC50 to compound IC50 for human A431 cells; format: functional
Procedure, shortened: as §1

[17] = tested on: NCI-N87; assay: Ratio of gefitinib IC50 to compound IC50 for human NCI-N87 cells; format: functional
Procedure, shortened: as §1

[18] = tested on: Calu-3; assay: Ratio of erlotinib IC50 to compound IC50 for human Calu3 cells; format: functional
Procedure, shortened: as §1

T1 sequence (P00533 whole entry): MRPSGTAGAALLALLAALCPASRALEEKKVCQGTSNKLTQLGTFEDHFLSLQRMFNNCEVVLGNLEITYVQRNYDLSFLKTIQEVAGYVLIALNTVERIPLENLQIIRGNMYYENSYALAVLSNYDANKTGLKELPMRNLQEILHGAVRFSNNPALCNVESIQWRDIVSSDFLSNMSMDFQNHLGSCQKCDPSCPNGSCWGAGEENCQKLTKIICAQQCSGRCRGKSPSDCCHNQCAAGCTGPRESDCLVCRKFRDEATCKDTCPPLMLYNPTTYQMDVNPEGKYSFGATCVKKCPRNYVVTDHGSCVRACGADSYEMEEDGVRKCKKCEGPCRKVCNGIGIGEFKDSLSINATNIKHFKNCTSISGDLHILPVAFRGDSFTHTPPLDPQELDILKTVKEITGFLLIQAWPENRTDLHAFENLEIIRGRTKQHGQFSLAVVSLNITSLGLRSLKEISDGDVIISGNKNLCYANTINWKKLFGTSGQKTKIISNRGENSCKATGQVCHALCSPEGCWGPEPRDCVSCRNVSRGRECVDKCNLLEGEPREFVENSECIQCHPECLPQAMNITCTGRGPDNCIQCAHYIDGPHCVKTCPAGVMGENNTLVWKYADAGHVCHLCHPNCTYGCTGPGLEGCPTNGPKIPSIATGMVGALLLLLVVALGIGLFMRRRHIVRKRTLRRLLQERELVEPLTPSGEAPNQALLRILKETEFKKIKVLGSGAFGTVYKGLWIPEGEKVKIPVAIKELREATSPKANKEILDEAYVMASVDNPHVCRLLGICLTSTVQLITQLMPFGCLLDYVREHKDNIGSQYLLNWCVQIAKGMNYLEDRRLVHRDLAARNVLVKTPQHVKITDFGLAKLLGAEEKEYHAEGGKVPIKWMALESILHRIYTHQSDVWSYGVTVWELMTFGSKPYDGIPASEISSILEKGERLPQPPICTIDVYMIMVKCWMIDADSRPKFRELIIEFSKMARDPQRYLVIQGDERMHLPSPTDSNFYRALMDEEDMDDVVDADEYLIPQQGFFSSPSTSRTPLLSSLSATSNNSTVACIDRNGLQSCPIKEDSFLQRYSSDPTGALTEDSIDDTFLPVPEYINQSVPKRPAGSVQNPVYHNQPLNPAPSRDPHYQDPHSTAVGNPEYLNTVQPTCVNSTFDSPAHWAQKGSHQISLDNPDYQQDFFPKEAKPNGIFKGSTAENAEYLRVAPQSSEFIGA
Receptor tyrosine-protein kinase erbB-2, sequence (P04626 whole entry): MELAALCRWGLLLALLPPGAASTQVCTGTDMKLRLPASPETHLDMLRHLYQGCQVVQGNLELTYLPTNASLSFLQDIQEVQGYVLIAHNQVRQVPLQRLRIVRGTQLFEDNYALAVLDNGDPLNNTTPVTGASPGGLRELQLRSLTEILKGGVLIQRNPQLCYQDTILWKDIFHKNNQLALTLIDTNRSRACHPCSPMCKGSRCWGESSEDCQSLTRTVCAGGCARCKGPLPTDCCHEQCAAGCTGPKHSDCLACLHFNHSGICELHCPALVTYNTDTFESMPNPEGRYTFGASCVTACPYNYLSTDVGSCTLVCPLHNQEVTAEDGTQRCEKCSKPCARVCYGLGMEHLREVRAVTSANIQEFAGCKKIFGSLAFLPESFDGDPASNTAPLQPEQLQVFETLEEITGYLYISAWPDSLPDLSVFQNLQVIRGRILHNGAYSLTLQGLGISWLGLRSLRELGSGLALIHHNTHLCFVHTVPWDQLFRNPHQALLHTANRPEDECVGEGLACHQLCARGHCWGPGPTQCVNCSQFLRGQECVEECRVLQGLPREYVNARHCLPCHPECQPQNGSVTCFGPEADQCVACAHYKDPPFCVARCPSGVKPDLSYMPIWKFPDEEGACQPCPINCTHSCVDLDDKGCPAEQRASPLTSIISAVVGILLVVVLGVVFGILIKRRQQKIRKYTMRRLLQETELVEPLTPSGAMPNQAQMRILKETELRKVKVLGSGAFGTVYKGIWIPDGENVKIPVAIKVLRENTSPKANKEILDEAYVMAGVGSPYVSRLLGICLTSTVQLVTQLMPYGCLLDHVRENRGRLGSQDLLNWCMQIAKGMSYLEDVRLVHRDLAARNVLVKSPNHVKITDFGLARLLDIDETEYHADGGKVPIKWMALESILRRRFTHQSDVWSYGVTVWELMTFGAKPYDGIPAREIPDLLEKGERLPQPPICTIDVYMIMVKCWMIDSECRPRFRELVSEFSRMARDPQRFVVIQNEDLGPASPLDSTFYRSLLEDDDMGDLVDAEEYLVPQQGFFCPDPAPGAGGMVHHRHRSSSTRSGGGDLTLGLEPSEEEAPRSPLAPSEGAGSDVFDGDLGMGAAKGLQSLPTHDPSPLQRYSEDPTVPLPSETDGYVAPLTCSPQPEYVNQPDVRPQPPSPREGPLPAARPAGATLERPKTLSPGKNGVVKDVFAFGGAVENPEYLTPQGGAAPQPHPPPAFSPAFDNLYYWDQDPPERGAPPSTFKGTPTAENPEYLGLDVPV

Compound: C#Cc1cccc(Nc2ncnc3cc4c(cc23)N(C(=O)/C=C/CN2CCCCC2)CCO4)c1
- pIC50 [1]: 7.38
- pIC50 [2]: 6.54
- pIC50 [3]: 6.47
- pIC50 [4]: 6.26
- pIC50 [5]: 6.06
- pIC50 [6]: 6.80
- pIC50 [7]: 6.06
- pIC50 [8]: 8.40

Compound: C#Cc1cccc(Nc2ncnc3cc4c(cc23)N(C(=O)/C=C/CN2CCC(C)CC2)CCO4)c1
- pIC50 [1]: 7.09
- pIC50 [2]: 6.48
- pIC50 [3]: 6.40
- pIC50 [4]: 5.78
- pIC50 [5]: 6.05
- pIC50 [6]: 6.60
- pIC50 [7]: 5.86
- pIC50 [8]: 8.30

Compound: C#Cc1cccc(Nc2ncnc3cc4c(cc23)N(C(=O)/C=C/CN2CCN(C)CC2)CCO4)c1
- pIC50 [1]: 6.11
- pIC50 [2]: 5.95
- pIC50 [3]: 6.32
- pIC50 [4]: 5.69
- pIC50 [5]: 5.84
- pIC50 [6]: 6.66
- pIC50 [7]: 5.88
- pIC50 [8]: 7.80

Compound: C#Cc1cccc(Nc2ncnc3cc4c(cc23)N(C(=O)/C=C/CN2CCC(C)CC2)CCCO4)c1
- pIC50 [1]: < 5.00
- pIC50 [3]: < 5.00
- pIC50 [4]: < 5.00
- pIC50 [5]: < 5.00
- pIC50 [6]: < 5.00
- pIC50 [7]: < 5.00

Compound: C#Cc1cccc(Nc2ncnc3cc4c(cc23)N(C(=O)/C=C/CN(CC)CC)CCO4)c1
- pIC50 [1]: 7.38
- pIC50 [2]: 6.60
- pIC50 [3]: 6.72
- pIC50 [4]: 6.46
- pIC50 [5]: 6.17
- pIC50 [6]: 6.82
- pIC50 [7]: 6.26
- pIC50 [8]: 8.30

Compound: C#Cc1cccc(Nc2ncnc3cc4c(cc23)N(C(=O)/C=C/CN2CCCCC2)CCCO4)c1
- pIC50 [1]: < 5.00
- pIC50 [3]: < 5.00
- pIC50 [4]: < 5.00
- pIC50 [5]: 5.07
- pIC50 [6]: < 5.00
- pIC50 [7]: < 5.00

Compound: C#Cc1cccc(Nc2ncnc3cc4c(cc23)N(C(=O)/C=C/CN(C)C)CCCO4)c1
- pIC50 [1]: < 5.00
- pIC50 [3]: 5.76
- pIC50 [4]: < 5.00
- pIC50 [5]: 5.73
- pIC50 [6]: < 5.00
- pIC50 [7]: < 5.00

Compound: C#Cc1cccc(Nc2ncnc3cc4c(cc23)N(C(=O)/C=C/CN2CCCC2)CCO4)c1
- pIC50 [1]: 7.22
- pIC50 [2]: 6.64
- pIC50 [3]: 6.96
- pIC50 [4]: 6.15
- pIC50 [5]: 6.49
- pIC50 [6]: 6.92
- pIC50 [7]: 6.48
- pIC50 [8]: 8.52

Compound: C#Cc1cccc(Nc2ncnc3cc4c(cc23)N(C(=O)/C=C/CN2CCCCC2C)CCCO4)c1 (stereo not given)
- pIC50 [1]: < 5.00
- pIC50 [3]: < 5.00
- pIC50 [4]: < 5.00
- pIC50 [5]: < 5.00
- pIC50 [6]: < 5.00
- pIC50 [7]: < 5.00

Compound: C#Cc1cccc(Nc2ncnc3cc4c(cc23)N(C(=O)/C=C/CN2CCOCC2)CCO4)c1
- pIC50 [1]: 6.19
- pIC50 [2]: 6.03
- pIC50 [3]: 6.28
- pIC50 [4]: 6.00
- pIC50 [5]: 6.11
- pIC50 [6]: 6.22
- pIC50 [7]: 5.86
- pIC50 [8]: 7.92

Compound: C#Cc1cccc(Nc2ncnc3cc4c(cc23)N(C(=O)/C=C/CN2CCOCC2)CCCO4)c1
- pIC50 [1]: < 5.00
- pIC50 [3]: < 5.00
- pIC50 [4]: < 5.00
- pIC50 [5]: < 5.00
- pIC50 [6]: < 5.00
- pIC50 [7]: < 5.00

Compound: C#Cc1cccc(Nc2ncnc3cc4c(cc23)N(C(=O)/C=C/CN2CCCC2)CCCO4)c1
- pIC50 [1]: < 5.00
- pIC50 [3]: 5.74
- pIC50 [4]: < 5.00
- pIC50 [5]: 5.76
- pIC50 [6]: < 5.00
- pIC50 [7]: < 5.00

Compound: C#Cc1cccc(Nc2ncnc3cc4c(cc23)N(C(=O)/C=C/CN(CC)CC)CCCO4)c1
- pIC50 [1]: < 5.00
- pIC50 [3]: 5.67
- pIC50 [4]: < 5.00
- pIC50 [5]: < 5.00
- pIC50 [6]: < 5.00
- pIC50 [7]: < 5.00

Compound: C#Cc1cccc(Nc2ncnc3cc4c(cc23)N(C(=O)/C=C/CN2CCN(C)CC2)CCCO4)c1
- pIC50 [1]: < 5.00
- pIC50 [3]: < 5.00
- pIC50 [4]: < 5.00
- pIC50 [5]: < 5.00
- pIC50 [6]: < 5.00
- pIC50 [7]: < 5.00

Compound: C#Cc1cccc(Nc2ncnc3cc4c(cc23)N(C(=O)/C=C/CN2CCCCC2C)CCO4)c1 (stereo not given)
- pIC50 [2]: 6.54
- pIC50 [3]: 6.16
- pIC50 [4]: 6.02
- pIC50 [5]: 5.91
- pIC50 [6]: 6.57
- pIC50 [7]: 5.94

Compound: C#Cc1cccc(Nc2ncnc3cc4c(cc23)N(C(=O)/C=C/CN(C)C)CCO4)c1
- Ratio IC50 [9]: 33
- Ratio IC50 [10]: 1.5
- pIC50 [1]: 7.34
- Ratio IC50 [11]: 3.3
- pIC50 [2]: 6.60
- pIC50 [3]: 6.64
- Ratio IC50 [12]: 7.1
- Ratio IC50 [13]: > 210
- Ratio IC50 [14]: 18
- pIC50 [4]: 6.85
- pIC50 [5]: 6.52
- Ratio IC50 [15]: > 42
- pIC50 [6]: 7.34
- pIC50 [7]: 6.62
- Ratio IC50 [16]: 2.4
- Ratio IC50 [17]: 22
- Ratio IC50 [18]: 6.6
- pIC50 [8]: 8.52
